Data taken from PubChem BioAssay.
The source made the active and inactive calls.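 Rule for the calls, unless noted: active = current rise at least 3 SD above the untreated control mean in each of two repeat wells; inactive = the rest.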

Legend:
[1] = nonspecific flux increase, KCNQ1-free cells – parental CHO cells, counter-screen for KCNQ1 potentiator project (AID 493006;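 active = duplicate-averaged activation above buffer control mean plus 5 SD of those controls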); settings: parental CHO-K1 cells, FluxOR thallium flux, at 10 µM; hits give high values
Summary of the method: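 Assay system: Untransfected host CHO-K1 cells with FluxOR thallium dye | Probe or stimulus: Potassium/thallium depolarization pulse | Schedule: Overnight 37 °C plating, 90 min RT dye, 20 min compound | Detection: Kinetic thallium-flux fluorescence | Read-out: Max-minus-min fluorescence over baseline, percent of buffer-to-R-L3 span | Benchmarks: Low control buffer, high control R-L3 activator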

[2] = target: Potassium voltage-gated channel subfamily KQT member 1 (Homo sapiens) (UniProt P51787); experiment: enhancement of KCNQ1 channel thallium flux – FluxOR thallium flux, CHO cells, duplicates, confirmation (AID 493007;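 active = potentiation averaged over duplicate wells exceeding buffer-only control mean by more than 3 SD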;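 for outcome: cells depolarized by a potassium plus thallium sulfate stimulus after compound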); settings: KCNQ1 cell line, FluxOR thallium flux fluorescence, at 10 µM; hits give high values, % of reference activator effect, buffer zero
Potassium voltage-gated channel subfamily KQT member 1 (Homo sapiens), sequence (P51787 whole entry, looked up): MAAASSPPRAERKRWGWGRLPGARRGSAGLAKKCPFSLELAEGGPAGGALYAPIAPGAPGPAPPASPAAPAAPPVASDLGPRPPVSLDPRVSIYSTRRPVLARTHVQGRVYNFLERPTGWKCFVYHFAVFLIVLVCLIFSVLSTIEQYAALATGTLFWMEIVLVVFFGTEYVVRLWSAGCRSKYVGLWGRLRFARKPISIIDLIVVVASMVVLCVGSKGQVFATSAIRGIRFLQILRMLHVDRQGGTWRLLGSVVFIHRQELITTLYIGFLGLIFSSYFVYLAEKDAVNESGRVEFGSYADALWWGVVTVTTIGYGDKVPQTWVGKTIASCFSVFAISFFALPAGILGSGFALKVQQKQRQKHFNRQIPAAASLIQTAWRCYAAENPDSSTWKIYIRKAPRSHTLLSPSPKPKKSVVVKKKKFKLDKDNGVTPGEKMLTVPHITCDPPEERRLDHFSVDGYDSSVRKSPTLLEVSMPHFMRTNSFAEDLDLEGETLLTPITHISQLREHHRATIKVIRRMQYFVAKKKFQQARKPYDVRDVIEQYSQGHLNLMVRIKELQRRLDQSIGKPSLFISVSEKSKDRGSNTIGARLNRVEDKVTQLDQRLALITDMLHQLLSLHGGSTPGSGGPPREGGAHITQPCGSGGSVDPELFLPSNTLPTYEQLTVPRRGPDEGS
Summary of the method: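 Material: KCNQ1-expressing CHO cell line; Incubation: FluxOR dye loading 90 min, compound exposure 20 min, room temperature; Detection: FluxOR Tl+ flux fluorescence, 10 s baseline plus 110 s recording; Read-out: percent activation between buffer and R-L3 responses; Control set: buffer-only wells as 0% and R-L3 activator as 100%; Replication: duplicate wells per compound.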

[3] = target: Potassium voltage-gated channel subfamily KQT member 2 (Rattus norvegicus) (UniProt O88943); experiment: KCNQ2 thallium flux enhancement – KCNQ2-CHO-K1 cells, selectivity assay for KCNQ1 potentiator project (AID 493009;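 active = mean duplicate potentiation above the buffer control mean plus 5 SD of buffer wells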;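 note: assay conditions were tuned for KCNQ1 rather than KCNQ2 modulators; signal is max minus min fluorescence divided by baseline after thallium stimulus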); settings: FluxOR thallium flux fluorescence, at 10 µM; hits give high values, scaled: buffer 0, activator control 100
Potassium voltage-gated channel subfamily KQT member 2 (Rattus norvegicus), sequence (O88943 whole entry, looked up): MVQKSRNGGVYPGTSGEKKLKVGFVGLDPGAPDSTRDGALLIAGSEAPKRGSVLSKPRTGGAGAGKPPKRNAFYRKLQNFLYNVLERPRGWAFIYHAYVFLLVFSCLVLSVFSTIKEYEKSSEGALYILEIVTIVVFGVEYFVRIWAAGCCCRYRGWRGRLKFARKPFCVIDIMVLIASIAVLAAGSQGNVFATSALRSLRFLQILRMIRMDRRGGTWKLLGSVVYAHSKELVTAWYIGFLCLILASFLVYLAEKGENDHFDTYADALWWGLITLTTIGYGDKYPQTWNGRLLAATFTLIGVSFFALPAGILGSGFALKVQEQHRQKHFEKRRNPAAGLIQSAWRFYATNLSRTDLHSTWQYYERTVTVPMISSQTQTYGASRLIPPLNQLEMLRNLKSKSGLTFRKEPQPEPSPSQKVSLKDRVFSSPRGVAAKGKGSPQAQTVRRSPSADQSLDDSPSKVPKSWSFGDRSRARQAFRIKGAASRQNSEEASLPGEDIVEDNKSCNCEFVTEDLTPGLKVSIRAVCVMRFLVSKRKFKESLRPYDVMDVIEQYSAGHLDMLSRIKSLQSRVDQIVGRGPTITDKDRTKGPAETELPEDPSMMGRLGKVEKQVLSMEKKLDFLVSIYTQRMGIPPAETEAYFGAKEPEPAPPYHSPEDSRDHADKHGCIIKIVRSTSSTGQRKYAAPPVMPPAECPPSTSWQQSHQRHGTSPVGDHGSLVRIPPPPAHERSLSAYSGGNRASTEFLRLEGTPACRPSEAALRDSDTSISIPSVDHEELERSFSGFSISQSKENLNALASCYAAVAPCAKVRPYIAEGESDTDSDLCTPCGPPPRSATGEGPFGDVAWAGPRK

[4] = target: Potassium voltage-gated channel subfamily KQT member 1 (Homo sapiens) (UniProt P51787); experiment: KCNQ1 activators by electrophysiology – IonWorks patch clamp, KCNQ1-CHO cells, orthogonal assay for KCNQ1 potentiator project, confirmation (AID 493184); settings: automated patch clamp current, at 10 µM; hits give high values
Summary of the method: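 assay system = KCNQ1-expressing CHO cells | medium = external bath solution at pH 7.4 | probe or stimulus = 2,000 ms depolarization, -90 to +40 mV | compound dosing = 10 µM final, single point | measured by = automated voltage clamp, amphotericin B perforated patch | measure = percent current increase versus pre-compound level | replication = duplicates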

| SMILES | activation [1] | potentiation [2] | potentiation [3] | outcome [4] | outcome [1] | outcome [2] | outcome [3] |
| --- | --- | --- | --- | --- | --- | --- | --- |
| Cc1ccc(-c2csc3nc[nH]c(=S)c23)cc1 | 308% (active) | 124% (active) | 300% (active) | inactive |  |  |  |
| Cc1ccc(/C=N/Nc2nc(C(C)(C)C)cs2)o1 |  |  |  | inactive | inactive | inactive | inactive |
| CC(C)c1ccc(OCC(=O)NNC(=S)NC(=O)c2ccco2)c(Br)c1 | 154% (active) | 68.5% (active) | 232% (active) | inactive |  |  |  |
| OCCN1CCN(c2ncnc3c2sc2nc(N4CCOCC4)c4c(c23)CCC4)CC1 |  | 19% (active) |  | inactive | inactive |  | inactive |
| COc1ccc(N(Cc2ccccc2)S(=O)(=O)c2cccc(C(=O)O)c2)cc1 |  |  |  | inactive | inactive | inactive | inactive |
| CN1C(=O)NC(c2ccc(O)cc2)C(C(=O)c2cccs2)C1(O)C(F)(F)F (stereo not given) |  |  |  | inactive | inactive | inactive | inactive |
| COc1ccccc1NC(=O)Cn1cnc2c(oc3nc4c(cc32)CCCC4)c1=O |  |  |  | inactive | inactive | inactive | inactive |
| CCOC(=O)c1c(C)[nH]c(C(=O)Cn2nnc(-c3ccccc3Cl)n2)c1C |  |  |  | inactive | inactive | inactive | inactive |
| CC1(c2ccccc2)CC(C)(C)N2C(=O)/C(=C3\SC(=S)NC3=O)c3cccc1c32 (stereo not given) | 684% (active) | 292% (active) | 520% (active) | inactive |  |  |  |
| Cc1cccc(NC(=S)NNC(=O)c2cc3c(s2)CCC(C)C3)c1C (stereo not given) | 192% (active) | 55.5% (active) | 264% (active) | inactive |  |  |  |
| O=C(NC(=S)Nc1ccccc1)c1ccc(Br)o1 |  | 21.5% (active) | 158% (active) | inactive | inactive |  |  |
| COc1cccc(OCC(=O)NNC(=O)C(=O)Nc2ccc(OC)cc2OC)c1 | 172% (active) | 55.5% (active) | 222% (active) | inactive |  |  |  |
| O=C(NC(=S)N(CCc1ccccc1)CCc1ccccc1)c1ccco1 | 408% (active) | 364% (active) | 560% (active) | inactive |  |  |  |
| Nc1nc(-c2ccccc2)c(N=Nc2ccccc2Cl)s1 | 488% (active) | 168% (active) | 416% (active) | inactive |  |  |  |
| COc1ccc2nc(/N=C/c3c(C)[nH]n(-c4ccc(C)cc4)c3=O)sc2c1 | 340% (active) | 273% (active) | 518% (active) | inactive |  |  |  |
| CCC/C=N/NC(=O)c1[nH]c2c([N+](=O)[O-])cccc2c1C |  |  |  | inactive | inactive | inactive | inactive |
| N#CC(c1ccc(Cl)cc1)c1ccc2c(C(F)(F)F)cc(C(F)(F)F)nc2n1 (stereo not given) | 296% (active) | 145% (active) | 407% (active) | inactive |  |  |  |
| Cc1ccc(C(=O)O/N=C(\N)Cc2cccs2)c(Cl)c1 |  |  |  | inactive | inactive | inactive | inactive |
| Cc1ccc2nc(NC(=S)NC(=O)c3cccs3)sc2c1 | 168% (active) | 66% (active) | 158% (active) | inactive |  |  |  |
| C=CCn1c(=S)[nH]c2scc(-c3cccs3)c2c1=O | 620% (active) | 274% (active) | 554% (active) | inactive |  |  |  |

| SMILES | activation [1] | potentiation [2] | potentiation [3] | outcome [4] | outcome [1] | outcome [2] | outcome [3] |
| --- | --- | --- | --- | --- | --- | --- | --- |
| O=[N+]([O-])c1ccc(/C([O-])=C(/C(=S)NCc2ccco2)[n+]2ccccc2)cc1 |  |  |  | inactive | inactive | inactive | inactive |
| O=C(NC(=S)N1CCN(C/C=C/c2ccccc2)CC1)c1ccc(F)cc1 | 190% (active) | 74% (active) | 260% (active) | inactive |  |  |  |
| Cc1ccc(C(=O)NC(=S)N(C)Cc2ccccc2)cc1 | 146% (active) | 46% (active) | 178% (active) | inactive |  |  |  |
| O=C1c2ccccc2C2(c3cc(C(F)(F)F)cc(C(F)(F)F)c3)NCCN12 (stereo not given) |  |  |  | inactive | inactive | inactive | inactive |
| S=c1nc(-c2ccc(Br)cc2)[nH]c2ccccc12 | 572% (active) | 188% (active) | 538% (active) | inactive |  |  |  |
| COc1ccc(-n2nc(C(=O)NCC(=O)N3CCC(C(N)=O)CC3)c3ccccc3c2=O)cc1 |  |  |  | inactive | inactive | inactive | inactive |
| COc1ccccc1C(=O)NNC(=O)C(=O)NCc1ccccc1 | 188% (active) | 59.5% (active) | 218% (active) | inactive |  |  |  |
| O=c1c2c(-c3ccco3)csc2nc(SCc2cn3cccnc3n2)n1-c1ccccc1 |  |  |  | inactive | inactive | inactive | inactive |
| CCC(C)n1c(=S)[nH]c2c(sc3ccc([N+](=O)[O-])cc32)c1=O (stereo not given) | 764% (active) | 342% (active) | 709% (active) | inactive |  |  |  |
| COc1cccc(C(=O)NNC(=O)C(=O)Nc2cccc(Cl)c2C)c1 | 195% (active) | 128% (active) | 299% (active) | inactive |  |  |  |
| CCCn1cc(NC(=O)c2cc(-c3ccccc3)on2)cn1 |  | 25% (active) |  | inactive | inactive |  | inactive |
| Cc1ccc2nsnc2c1S(=O)(=O)Nc1cccc2nsnc12 | 143% (active) | 26% (active) | 174% (active) | inactive |  |  |  |
| COc1ccc2oc(C(=O)OCC(=O)N3CC(C)OC(C)C3)c(C)c2c1 (stereo not given) |  |  |  | inactive | inactive | inactive | inactive |
| CC(C)[N+]1(C)[C@@H]2CC[C@H]1CC(OC(=O)C(CO)c1ccccc1)C2 (stereo not given in full) |  |  |  | inactive | inactive | inactive | inactive |
| Cn1c(SCc2ccc(C#N)cc2Cl)nc2ccccc21 |  |  |  | inactive | inactive | inactive | inactive |
| CCCOC(=S)NC(=O)c1sc2ccccc2c1Cl | 294% (active) | 106% (active) | 274% (active) | inactive |  |  |  |
| CCc1nc2sc3c(=O)[nH]cnc3c2c2c1CSC(C)(C)C2 |  |  |  | inactive | inactive | inactive | inactive |
| COCCNC(=O)CN(C)S(=O)(=O)c1ccc(Br)cc1 |  |  |  | inactive | inactive | inactive | inactive |
| Cc1cc(NS(=O)(=O)c2ccc(NC(=O)C(C)Oc3ccccc3Cl)cc2)no1 (stereo not given) |  |  |  | inactive | inactive | inactive | inactive |
| CCc1ccc(/C=N/NC(=O)Cc2cccn2C)cc1 |  |  |  | inactive | inactive | inactive | inactive |

| SMILES | activation [1] | potentiation [2] | potentiation [3] | outcome [4] | outcome [1] | outcome [2] | outcome [3] |
| --- | --- | --- | --- | --- | --- | --- | --- |
| O=C(Nc1ccc(C(=O)O)cc1)/C(=C\c1ccc2c(c1)OCO2)NC(=O)c1ccc(Br)cc1 |  |  |  | inactive | inactive | inactive | inactive |
| CCOc1ccccc1NC(=S)NC(=O)c1ccco1 | 172% (active) | 35% (active) | 184% (active) | inactive |  |  |  |
| Cc1ccc(Cn2c(SCC(=O)N3CC(=O)Nc4ccccc43)nc3ccccc3c2=O)cc1 |  |  |  | inactive | inactive | inactive | inactive |
| O=C(NNc1ncc(C(F)(F)F)cc1Cl)c1c(Cl)cccc1Cl |  |  |  | inactive | inactive | inactive | inactive |
| CCCCC(=O)N(c1ccc(OCC)cc1)C1C=CS(=O)(=O)C1 (stereo not given) |  |  |  | inactive | inactive | inactive | inactive |
| O=C(OCc1cccc([N+](=O)[O-])c1)c1ccncc1 |  |  |  | inactive | inactive | inactive | inactive |
| Fc1ccc(-n2nnc(-c3ccccc3)n2)cc1 |  |  |  | inactive | inactive | inactive | inactive |
| CC(C)c1ccc(C(=O)NC2=NCCS2)cc1 |  |  |  | inactive | inactive | inactive | inactive |
| CCOc1cc(CNc2ncnc3nc[nH]c23)ccc1OC |  |  |  | inactive | inactive | inactive | inactive |
| CCOC(=O)C1=NN(C(=O)c2ccc(OC)cc2)C(O)(c2ccc(Cl)cc2)C1 (stereo not given) | 456% (active) | 136% (active) | 428% (active) | inactive |  |  |  |
| COc1ccc(-n2cc(CNC3CCN(C)CC3)c(-c3cccc(F)c3)n2)cc1 | 142% (active) | 31% (active) |  | inactive |  |  | inactive |
| O=C(CCC(=O)N1CCOc2ccc(Cl)cc21)NCCN1CCOCC1 |  |  |  | inactive | inactive | inactive | inactive |
| O=C(NC(=S)N1CCCCCC1)c1ccc(Cl)cc1Cl | 148% (active) |  | 158% (active) | inactive |  | inactive |  |
| CCn1c(=S)[nH]c2sc3c(c2c1=O)CCCC3 | 338% (active) | 149% (active) | 383% (active) | inactive |  |  |  |
| NS(=O)(=O)c1ccc(NC(=S)Nc2ccc(OCc3ccccc3)cc2)cc1 |  |  |  | inactive | inactive | inactive | inactive |
| Cc1csc(N/N=C/c2ccc([N+](=O)[O-])cc2)n1 |  | 46% (active) | 158% (active) | inactive | inactive |  |  |
| Cc1ccc(C(=O)Sc2cccccc2=O)cc1 | 230% (active) | 37.5% (active) | 228% (active) | inactive |  |  |  |
| COc1ccc(C(=O)CC(=O)C(=O)Nc2ccc(C)c(Cl)c2)cc1 | 138% (active) | 26% (active) |  | inactive |  |  | inactive |
| CC(=O)Nc1c2c(nn1-c1ccc(C)cc1)CS(=O)(=O)C2 |  |  |  | inactive | inactive | inactive | inactive |
| O=C(Nc1ccccc1)C1=C(c2ccccc2)S(=O)(=O)CCS1(=O)=O |  |  |  | inactive | inactive | inactive | inactive |
